Test results as given in ChEMBL document CHEMBL3091454, “Improved Cav2.2 Channel Inhibitors through a gem-Dimethylsulfone Bioisostere Replacement of a Labile Sulfonamide” (ACS Med Chem Lett, 2013).

Experiments:
CYP3A4 = CYP3A4 (Homo sapiens, UniProt P08684); test: Inhibition of CYP3A4 (unknown origin) at 10 uM relative to control; format: ADME
[1] = biological target: T1, Voltage-dependent N-type calcium channel subunit alpha-1B (Homo sapiens, UniProt Q00975); test: Inhibition of Cav2.2-mediated calcium influx in HEK cells by FLIPR assay; format: cell-based, HEK293
In short: (§1)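 Cav2.2 calcium-influx FLIPR assay; compounds screened for percent inhibition at single concentration, active ones titrated for IC50; values averaged over n ≥ 3.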
Target sequence in this assay (Q00975 whole entry): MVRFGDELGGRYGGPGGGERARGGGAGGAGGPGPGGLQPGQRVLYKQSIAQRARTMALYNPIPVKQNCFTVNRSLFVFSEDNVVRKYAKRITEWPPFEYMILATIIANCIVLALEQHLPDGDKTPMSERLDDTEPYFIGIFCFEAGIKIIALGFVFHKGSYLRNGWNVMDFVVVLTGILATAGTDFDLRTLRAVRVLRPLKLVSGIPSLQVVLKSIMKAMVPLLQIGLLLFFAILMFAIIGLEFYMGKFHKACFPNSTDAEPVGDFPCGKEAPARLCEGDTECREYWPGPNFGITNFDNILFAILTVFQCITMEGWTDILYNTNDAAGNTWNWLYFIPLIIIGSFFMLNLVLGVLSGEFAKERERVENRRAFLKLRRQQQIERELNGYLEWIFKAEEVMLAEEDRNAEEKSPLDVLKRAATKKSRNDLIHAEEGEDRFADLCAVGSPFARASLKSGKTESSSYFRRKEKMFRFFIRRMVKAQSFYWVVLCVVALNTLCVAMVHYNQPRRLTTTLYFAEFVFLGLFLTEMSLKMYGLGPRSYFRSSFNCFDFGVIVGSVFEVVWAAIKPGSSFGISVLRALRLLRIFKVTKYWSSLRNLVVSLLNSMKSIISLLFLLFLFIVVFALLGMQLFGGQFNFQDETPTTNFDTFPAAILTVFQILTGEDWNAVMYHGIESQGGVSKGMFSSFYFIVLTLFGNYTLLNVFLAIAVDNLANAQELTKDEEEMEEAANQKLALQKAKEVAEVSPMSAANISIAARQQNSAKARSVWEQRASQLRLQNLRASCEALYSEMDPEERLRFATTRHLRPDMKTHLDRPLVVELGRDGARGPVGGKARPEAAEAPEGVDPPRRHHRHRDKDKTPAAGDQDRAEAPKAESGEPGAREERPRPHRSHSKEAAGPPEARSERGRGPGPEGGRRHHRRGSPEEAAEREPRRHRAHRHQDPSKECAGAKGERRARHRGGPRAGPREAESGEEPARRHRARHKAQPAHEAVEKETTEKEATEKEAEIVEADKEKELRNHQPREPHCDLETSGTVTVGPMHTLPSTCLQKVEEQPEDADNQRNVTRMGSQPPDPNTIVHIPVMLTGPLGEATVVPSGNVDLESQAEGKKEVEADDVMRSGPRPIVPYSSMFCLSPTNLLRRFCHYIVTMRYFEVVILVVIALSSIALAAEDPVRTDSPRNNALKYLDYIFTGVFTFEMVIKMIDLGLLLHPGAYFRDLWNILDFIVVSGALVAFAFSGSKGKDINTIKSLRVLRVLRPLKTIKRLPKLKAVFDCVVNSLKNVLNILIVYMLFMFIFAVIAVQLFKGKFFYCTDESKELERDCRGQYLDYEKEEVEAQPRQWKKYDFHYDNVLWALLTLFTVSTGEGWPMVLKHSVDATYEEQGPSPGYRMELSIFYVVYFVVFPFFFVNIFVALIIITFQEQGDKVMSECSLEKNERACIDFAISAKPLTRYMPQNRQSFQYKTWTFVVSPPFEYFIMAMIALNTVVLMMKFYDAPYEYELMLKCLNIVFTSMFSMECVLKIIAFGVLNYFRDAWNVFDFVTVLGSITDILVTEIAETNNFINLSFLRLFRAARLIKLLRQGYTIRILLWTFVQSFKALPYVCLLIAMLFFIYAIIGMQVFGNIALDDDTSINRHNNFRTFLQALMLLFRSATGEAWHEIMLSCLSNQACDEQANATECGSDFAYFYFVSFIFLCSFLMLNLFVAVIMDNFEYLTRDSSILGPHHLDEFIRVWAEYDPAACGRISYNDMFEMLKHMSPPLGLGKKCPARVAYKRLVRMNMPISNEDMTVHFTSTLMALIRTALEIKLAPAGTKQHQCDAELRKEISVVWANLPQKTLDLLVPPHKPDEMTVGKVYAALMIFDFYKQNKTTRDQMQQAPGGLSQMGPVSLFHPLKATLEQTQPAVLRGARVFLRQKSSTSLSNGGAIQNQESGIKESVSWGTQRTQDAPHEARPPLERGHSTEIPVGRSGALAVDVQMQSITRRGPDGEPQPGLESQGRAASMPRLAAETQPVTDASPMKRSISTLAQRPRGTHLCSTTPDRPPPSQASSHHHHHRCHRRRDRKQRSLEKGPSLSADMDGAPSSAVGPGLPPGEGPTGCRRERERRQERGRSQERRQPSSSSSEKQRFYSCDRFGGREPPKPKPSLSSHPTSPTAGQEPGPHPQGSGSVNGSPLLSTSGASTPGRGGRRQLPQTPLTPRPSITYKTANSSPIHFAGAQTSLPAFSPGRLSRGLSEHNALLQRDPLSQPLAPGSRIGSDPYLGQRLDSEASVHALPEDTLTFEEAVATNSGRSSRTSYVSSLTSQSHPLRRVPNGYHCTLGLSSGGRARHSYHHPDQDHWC

hERG (KCNH2) = hERG (KCNH2) (Homo sapiens, UniProt Q12809); test: Displacement of [35S]MK-499 from human ERG at 10 uM relative to control; conditions: probe [35S]MK-499
In short: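 hERG binding assessed by displacement of [35S]MK-499; percent inhibition at 10 μM test compound.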

[2] = biological target: T2, Nuclear receptor subfamily 1 group I member 2 (Homo sapiens, UniProt O75469); test: Activation of PXR (unknown origin)
T2 sequence (O75469 whole entry): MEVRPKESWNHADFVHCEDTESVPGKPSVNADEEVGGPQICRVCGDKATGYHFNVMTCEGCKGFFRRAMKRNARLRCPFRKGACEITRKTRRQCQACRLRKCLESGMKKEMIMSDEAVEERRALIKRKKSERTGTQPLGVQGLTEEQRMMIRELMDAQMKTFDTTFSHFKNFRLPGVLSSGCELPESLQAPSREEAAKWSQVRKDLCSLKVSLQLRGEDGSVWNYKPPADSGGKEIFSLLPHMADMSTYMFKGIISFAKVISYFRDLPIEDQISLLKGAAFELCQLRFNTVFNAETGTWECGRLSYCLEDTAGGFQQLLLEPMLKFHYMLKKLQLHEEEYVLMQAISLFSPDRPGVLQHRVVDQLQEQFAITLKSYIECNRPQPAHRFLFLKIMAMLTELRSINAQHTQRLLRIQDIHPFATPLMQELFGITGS

[3] = Metabolic stability in rat liver microsomes assessed as compound remaining at 10 uM after 1 hr in presence of NADPH; format: ADME; conditions: read-out: Stability
In short: (§2)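 Liver microsomes (rat or human) incubated with compound and NADPH for 1 h; percent of parent remaining. Table footnote gives 10 μM compound, 1 mM NADPH, 1 mg/mL protein; text gives 1 μM substrate, 1 mg/mL protein.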

Rattus norvegicus [4] = test: Normalized AUC in rat whole blood at 3 mg/kg, po; format: ADME, organism-based; set-up: dose 3 mg/kg, route oral; conditions: in vivo
In short: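 Rats dosed 3 mg/kg orally and 1 mg/kg intravenously; PK parameters derived from whole-blood concentrations. Normalized oral AUC given in μM·h·kg/mg, clearance in mL/min/kg, plus half-life and oral bioavailability.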

[5] = Metabolic stability in human liver microsomes assessed as compound remaining at 10 uM after 1 hr in presence of NADPH; format: ADME; conditions: read-out: Stability; in short: as §2
Rattus norvegicus [6] = test: Normalized AUC in rat whole blood assessed as 3-(trifluoromethyl)-benzenesulfonamide level at 3 mg/kg, po; format: ADME, organism-based; set-up: dose 3 mg/kg, route oral; conditions: in vivo
In short: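 Rats given a single 3 mg/kg oral dose of parent; whole-blood levels of parent and sulfonamide metabolite followed over time, n = 2 rats. Metabolite AUC normalized to dose (μM·h·kg/mg).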

[7] = biological target: T1, Voltage-dependent N-type calcium channel subunit alpha-1B; test: Inhibition of Cav2.2-mediated calcium influx in HEK cells at 10 uM by FLIPR assay relative to control; format: cell-based; conditions: HEK293, 1 uM, in the assay text read “at 1 uM” for “at 10 uM”; in short: as §1
Target sequence in this assay (Q00975 whole entry, looked up): as the sequence (Q00975 whole entry) above

Liver microsome [8] = test: Drug metabolism in rat liver microsomes assessed as 3-(trifluoromethyl)-benzenesulfonamide level after 1 hr in presence of NADPH; format: ADME
Liver microsome [9] = test: Drug metabolism in human liver microsomes assessed as 3-(trifluoromethyl)-benzenesulfonamide level after 1 hr in presence of NADPH; format: ADME

Sequence of CYP3A4 (P08684 whole entry): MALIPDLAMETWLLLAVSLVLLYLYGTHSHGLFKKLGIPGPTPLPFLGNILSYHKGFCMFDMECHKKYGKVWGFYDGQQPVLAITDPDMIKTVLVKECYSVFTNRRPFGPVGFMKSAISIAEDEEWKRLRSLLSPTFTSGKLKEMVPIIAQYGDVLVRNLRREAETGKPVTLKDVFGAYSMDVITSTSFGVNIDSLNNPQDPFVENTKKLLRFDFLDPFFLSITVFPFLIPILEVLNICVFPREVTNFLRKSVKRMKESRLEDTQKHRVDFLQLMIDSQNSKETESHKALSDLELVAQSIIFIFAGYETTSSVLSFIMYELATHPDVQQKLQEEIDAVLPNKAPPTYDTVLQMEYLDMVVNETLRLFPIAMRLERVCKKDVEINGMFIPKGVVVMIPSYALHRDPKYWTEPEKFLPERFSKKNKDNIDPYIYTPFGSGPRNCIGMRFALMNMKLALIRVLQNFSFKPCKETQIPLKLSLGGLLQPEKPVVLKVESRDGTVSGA
Sequence of hERG (KCNH2) (Q12809 whole entry): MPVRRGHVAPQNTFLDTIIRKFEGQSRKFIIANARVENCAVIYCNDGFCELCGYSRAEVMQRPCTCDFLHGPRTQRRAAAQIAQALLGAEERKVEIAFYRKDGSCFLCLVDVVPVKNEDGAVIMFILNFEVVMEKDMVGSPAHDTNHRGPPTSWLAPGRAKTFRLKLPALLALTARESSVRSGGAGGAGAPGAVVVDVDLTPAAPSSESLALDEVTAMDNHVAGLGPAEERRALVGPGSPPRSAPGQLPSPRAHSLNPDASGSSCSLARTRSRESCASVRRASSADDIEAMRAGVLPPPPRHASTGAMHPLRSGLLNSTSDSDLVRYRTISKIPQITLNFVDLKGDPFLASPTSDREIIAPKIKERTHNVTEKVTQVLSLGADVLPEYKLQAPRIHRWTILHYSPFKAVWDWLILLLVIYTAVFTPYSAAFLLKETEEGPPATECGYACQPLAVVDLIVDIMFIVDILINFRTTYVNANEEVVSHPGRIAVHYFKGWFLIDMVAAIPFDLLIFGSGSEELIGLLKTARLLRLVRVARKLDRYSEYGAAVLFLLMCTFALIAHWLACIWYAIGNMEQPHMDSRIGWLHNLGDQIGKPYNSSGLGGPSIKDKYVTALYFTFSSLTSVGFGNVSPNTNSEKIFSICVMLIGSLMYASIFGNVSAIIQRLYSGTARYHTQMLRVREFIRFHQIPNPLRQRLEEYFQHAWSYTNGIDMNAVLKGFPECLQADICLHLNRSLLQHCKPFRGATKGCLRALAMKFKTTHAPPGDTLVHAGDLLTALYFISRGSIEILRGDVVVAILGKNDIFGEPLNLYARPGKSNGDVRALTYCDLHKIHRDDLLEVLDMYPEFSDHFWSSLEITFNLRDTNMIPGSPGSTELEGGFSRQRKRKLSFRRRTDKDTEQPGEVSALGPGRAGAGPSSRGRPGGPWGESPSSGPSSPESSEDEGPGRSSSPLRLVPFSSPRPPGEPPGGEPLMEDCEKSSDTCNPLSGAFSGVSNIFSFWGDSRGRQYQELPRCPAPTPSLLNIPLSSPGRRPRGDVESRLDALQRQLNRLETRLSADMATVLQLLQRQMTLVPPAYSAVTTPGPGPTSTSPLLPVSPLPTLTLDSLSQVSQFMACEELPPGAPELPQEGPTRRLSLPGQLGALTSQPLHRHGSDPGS

| inhibition at 10 µM (CYP3A4) [%] | IC50 [1] [nM] | EC50 [2] [nM] | SMILES | inhibition at 10 µM (hERG (KCNH2)) [%] | also measured |
| --- | --- | --- | --- | --- | --- |
| – | 970 | – | CS(=O)(=O)c1ccc(F)cc1C(=O)N1CC(N(C2CC2)S(=O)(=O)c2cccc(C(F)(F)F)c2)C1 | – | – |
| – | 710 | – | CC1(N(C2CC2)S(=O)(=O)c2cccc(C(F)(F)F)c2)CCN(C(=O)c2cc(F)ccc2S(C)(=O)=O)CC1 | – | Drug metabolism (Liver microsome [8]): 0.06 µM; Drug metabolism (Liver microsome [9]): 0.04 µM |
| – | 370 | – | CS(=O)(=O)c1ccc(F)cc1C(=O)N1CCC(N(C2CC2)S(=O)(=O)c2cccc(C(F)(F)F)c2)C1 (racemic) | – | – |
| – | 430 | – | C[C@H]1[C@H](N(C2CC2)S(=O)(=O)c2cccc(C(F)(F)F)c2)CN1C(=O)c1cc(F)ccc1S(C)(=O)=O (racemic) | – | – |
| – | 380 | – | C[C@@H]1[C@H](N(C2CC2)S(=O)(=O)c2cccc(C(F)(F)F)c2)CN1C(=O)c1cc(F)ccc1S(C)(=O)=O (racemic) | – | – |

Further lines, the molecule ahead of its results:

| SMILES | inhibition at 10 µM (CYP3A4) [%] | IC50 [1] [nM] | EC50 [2] [nM] | inhibition at 10 µM (hERG (KCNH2)) [%] | also measured |
| --- | --- | --- | --- | --- | --- |
| CS(=O)(=O)c1ccc(Cl)c(C(=O)N2CCC(N(C3CC3)S(=O)(=O)c3cccc(C(F)(F)F)c3)CC2)c1 | 69 | 340 | 2700 | 49 | – |
| CS(=O)(=O)c1cc(C(F)(F)F)ccc1C(=O)N1CCC2(CCN(S(=O)(=O)c3cccc(C(F)(F)F)c3)CC2)C1 | – | 72 | – | – | remaining at 1 h, 10 µM [3]: 12%; AUC/dose (Rattus norvegicus [4]): 0.022 µM·kg·h/mg; remaining at 1 h, 10 µM [5]: 8.5%; AUC/dose (Rattus norvegicus [6]): 218 µM·kg·h/mg |
| NC(=O)c1ccc(C(=O)N2CCC(N(C3CC3)S(=O)(=O)c3cccc(C(F)(F)F)c3)CC2)c(C(F)(F)F)c1 | 61 | 760 | 1900 | 32 | – |
| CS(=O)(=O)c1ccc(C(=O)N2CCC(N(C3CC3)S(=O)(=O)c3cccc(C(F)(F)F)c3)CC2)c(Cl)c1 | 78 | 290 | 10800 | 32 | – |
| CS(=O)(=O)c1ccc(C(=O)N2CCC(N(C3CC3)S(=O)(=O)c3cccc(C(F)(F)F)c3)CC2)c(OC(F)(F)F)c1 | 16 | 48 | 1700 | 63 | – |
| CS(=O)(=O)c1cc(C#N)ccc1C(=O)N1CCC(N(C2CC2)S(=O)(=O)c2cccc(C(F)(F)F)c2)CC1 | 86 | 450 | 8400 | 66 | – |
| CS(=O)(=O)c1ccc(C(=O)N2CCC(N(C(=O)c3cccc(C(F)(F)F)c3)C3CC3)CC2)c(OC(F)(F)F)c1 | – | – | – | – | inhibition [7]: 48% |
| CS(=O)(=O)c1ccc(C(=O)N2CC(N(C3CC3)S(=O)(=O)c3cccc(C(F)(F)F)c3)C2)c(C(F)(F)F)c1 | – | 270 | – | – | remaining at 1 h, 10 µM [3]: 72%; Drug metabolism (Liver microsome [8]): 0.04 µM; remaining at 1 h, 10 µM [5]: 78%; Drug metabolism (Liver microsome [9]): 0.45 µM |
| CS(=O)(=O)c1ccc(C(=O)N2CCC(N(C3CC3)S(=O)(=O)c3cccc(C(F)(F)F)c3)CC2)c(F)c1 | – | 350 | 6800 | 78 | – |
| CS(=O)(=O)c1ccc(C(=O)N2CCC(CS(=O)(=O)c3cccc(C(F)(F)F)c3)CC2)c(OC(F)(F)F)c1 | – | 360 | – | – | – |
